Assay results reported in ChEMBL document CHEMBL4428071 (J Med Chem, 2016).
Values after ≈ are worked out from the molar mass of the structure shown. Active and inactive are the calls of the source. The rule behind the calls is not given here.

Assays:
[1] = biological target: Vascular endothelial growth factor receptor 3 (Homo sapiens) (UniProt P35916); experiment: Inhibition of partial length human FLT4 expressed in bacterial expression system assessed as activity remaining at 1 uM by kinome scan assay
Chain of Vascular endothelial growth factor receptor 3 (Homo sapiens) (P35916 whole entry, the tested form may be a part): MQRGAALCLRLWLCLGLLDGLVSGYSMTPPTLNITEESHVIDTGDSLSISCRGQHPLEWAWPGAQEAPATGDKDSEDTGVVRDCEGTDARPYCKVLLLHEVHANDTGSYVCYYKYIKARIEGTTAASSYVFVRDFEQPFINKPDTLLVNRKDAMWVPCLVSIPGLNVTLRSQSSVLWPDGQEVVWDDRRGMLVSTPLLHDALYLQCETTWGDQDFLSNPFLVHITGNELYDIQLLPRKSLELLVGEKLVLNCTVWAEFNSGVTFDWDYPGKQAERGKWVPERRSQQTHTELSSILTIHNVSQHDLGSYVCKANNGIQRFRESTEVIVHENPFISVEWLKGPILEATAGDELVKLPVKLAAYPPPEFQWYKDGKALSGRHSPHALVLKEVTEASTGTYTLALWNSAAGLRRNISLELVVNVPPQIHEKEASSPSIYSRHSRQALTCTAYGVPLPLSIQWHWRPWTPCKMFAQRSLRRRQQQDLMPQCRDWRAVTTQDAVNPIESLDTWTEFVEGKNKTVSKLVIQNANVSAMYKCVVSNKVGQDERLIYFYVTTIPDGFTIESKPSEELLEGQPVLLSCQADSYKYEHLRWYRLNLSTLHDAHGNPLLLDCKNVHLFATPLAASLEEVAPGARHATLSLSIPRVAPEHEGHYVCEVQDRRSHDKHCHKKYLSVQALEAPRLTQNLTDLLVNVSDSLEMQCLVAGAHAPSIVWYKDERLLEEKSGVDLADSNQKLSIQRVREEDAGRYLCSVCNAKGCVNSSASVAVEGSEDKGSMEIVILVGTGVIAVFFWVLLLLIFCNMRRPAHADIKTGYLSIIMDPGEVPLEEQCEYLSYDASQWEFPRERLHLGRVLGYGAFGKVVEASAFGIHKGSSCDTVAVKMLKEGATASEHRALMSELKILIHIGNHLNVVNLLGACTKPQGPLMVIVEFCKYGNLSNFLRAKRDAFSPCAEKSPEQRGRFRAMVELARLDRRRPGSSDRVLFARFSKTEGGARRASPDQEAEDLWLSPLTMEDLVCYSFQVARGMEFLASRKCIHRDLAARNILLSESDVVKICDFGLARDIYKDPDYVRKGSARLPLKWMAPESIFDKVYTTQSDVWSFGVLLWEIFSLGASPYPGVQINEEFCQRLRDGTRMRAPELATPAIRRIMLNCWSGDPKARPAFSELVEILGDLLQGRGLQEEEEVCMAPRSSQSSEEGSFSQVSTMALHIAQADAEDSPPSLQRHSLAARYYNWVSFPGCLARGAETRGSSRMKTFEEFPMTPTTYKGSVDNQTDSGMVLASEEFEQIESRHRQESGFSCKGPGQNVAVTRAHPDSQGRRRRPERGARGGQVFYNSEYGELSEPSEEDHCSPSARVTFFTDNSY

[2] = biological target: T1, Mast/stem cell growth factor receptor Kit (Homo sapiens, UniProt P10721); experiment: Ratio of Imatinib IC50 to compound IC50 for wild type cKIT in human GIST-T1 cells; assay type: cell-based
T1 sequence (P10721 whole entry): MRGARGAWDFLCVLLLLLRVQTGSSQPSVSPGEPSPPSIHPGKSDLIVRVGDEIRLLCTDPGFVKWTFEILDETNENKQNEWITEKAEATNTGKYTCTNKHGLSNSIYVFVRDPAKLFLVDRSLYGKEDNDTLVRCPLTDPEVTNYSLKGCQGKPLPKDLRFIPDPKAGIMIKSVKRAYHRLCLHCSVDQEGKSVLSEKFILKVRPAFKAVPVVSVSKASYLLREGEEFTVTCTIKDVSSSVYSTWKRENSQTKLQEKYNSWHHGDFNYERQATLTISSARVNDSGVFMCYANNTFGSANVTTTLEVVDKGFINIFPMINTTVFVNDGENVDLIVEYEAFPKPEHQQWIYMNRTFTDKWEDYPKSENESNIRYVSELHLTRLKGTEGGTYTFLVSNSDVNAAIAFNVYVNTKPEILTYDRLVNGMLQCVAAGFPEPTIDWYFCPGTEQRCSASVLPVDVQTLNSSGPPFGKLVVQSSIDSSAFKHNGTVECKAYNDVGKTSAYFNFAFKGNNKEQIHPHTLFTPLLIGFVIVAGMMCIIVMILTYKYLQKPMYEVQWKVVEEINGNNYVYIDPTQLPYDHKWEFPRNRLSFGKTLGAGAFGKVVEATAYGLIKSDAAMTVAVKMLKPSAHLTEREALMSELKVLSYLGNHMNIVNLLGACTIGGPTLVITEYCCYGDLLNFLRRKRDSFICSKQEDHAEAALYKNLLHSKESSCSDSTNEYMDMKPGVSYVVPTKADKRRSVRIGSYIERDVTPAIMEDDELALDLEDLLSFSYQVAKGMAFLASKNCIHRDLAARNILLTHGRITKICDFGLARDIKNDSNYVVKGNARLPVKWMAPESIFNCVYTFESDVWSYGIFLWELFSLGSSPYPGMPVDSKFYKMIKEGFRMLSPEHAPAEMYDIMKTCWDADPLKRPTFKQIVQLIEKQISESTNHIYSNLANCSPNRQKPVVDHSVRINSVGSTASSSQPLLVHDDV

[3] = Solubility of the compound in pure water; assay type: physicochemical
Method in brief: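 Solubility measured in PBS pH 7.4 and in pure water, reported as µg/mL.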

[4] = system: GISTT1; experiment: Induction of apoptosis in human GISTT1 cells assessed as increase in cleaved PARP levels after at 30 nM 24 hrs by Western blot analysis; assay type: functional, cell-based
Method in brief: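 GIST-T1 or GIST-5R cells in DMEM with 10% FBS were exposed to serially diluted compound for 24 h. Apoptosis was assessed by western blot with PARP and GAPDH antibodies.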

[5] = biological target: Cyclin-dependent kinase-like 2 (Homo sapiens) (UniProt Q92772); experiment: Inhibition of partial length human CDKL2 expressed in bacterial expression system assessed as activity remaining at 1 uM by kinome scan assay
Chain of Cyclin-dependent kinase-like 2 (Homo sapiens) (Q92772 whole entry): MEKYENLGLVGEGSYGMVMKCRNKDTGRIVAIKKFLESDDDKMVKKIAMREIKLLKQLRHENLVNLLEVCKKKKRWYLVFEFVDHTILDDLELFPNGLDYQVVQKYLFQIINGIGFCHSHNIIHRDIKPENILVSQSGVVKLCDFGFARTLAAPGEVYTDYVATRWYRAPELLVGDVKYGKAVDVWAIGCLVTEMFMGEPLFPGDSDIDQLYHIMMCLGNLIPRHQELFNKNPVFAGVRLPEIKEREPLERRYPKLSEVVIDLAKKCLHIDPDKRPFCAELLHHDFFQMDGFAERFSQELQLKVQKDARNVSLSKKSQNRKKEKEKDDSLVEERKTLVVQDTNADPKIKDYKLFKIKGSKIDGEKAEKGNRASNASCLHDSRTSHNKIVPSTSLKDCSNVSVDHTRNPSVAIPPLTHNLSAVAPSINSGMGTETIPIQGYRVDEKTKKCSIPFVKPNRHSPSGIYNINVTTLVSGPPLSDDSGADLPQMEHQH

[6] = AUC (0 to infinity) in Sprague-Dawley rat at 1 mg/kg, iv measured up to 8 hrs post dosing; assay type: ADME, organism-based; parameters: dose 1 mg/kg, route intravenous, time infinity; conditions: in vivo
Method in brief: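 Male Sprague-Dawley rats, 8 weeks old, fasted overnight; iv dosing from a 1 mg/mL solution in 5% DMSO/40% PEG400/55% saline. Jugular-vein blood (~0.2 mL, heparinised) taken at 1, 5, 15, 30 min and 1, 2, 4, 6, 8 h; plasma held at -80 °C until analysis; n=3.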

[7] = biological target: T2, Mast/stem cell growth factor receptor Kit (Homo sapiens, UniProt P10721, T670I); experiment: Inhibition of cKIT T670I mutant in human GIST-5R cells assessed as downregulation of AKT phosphorylation at S473 after 1 hr by Western blot analysis; assay type: cell-based
T2 sequence (P10721 26-976 T670I limits assumed): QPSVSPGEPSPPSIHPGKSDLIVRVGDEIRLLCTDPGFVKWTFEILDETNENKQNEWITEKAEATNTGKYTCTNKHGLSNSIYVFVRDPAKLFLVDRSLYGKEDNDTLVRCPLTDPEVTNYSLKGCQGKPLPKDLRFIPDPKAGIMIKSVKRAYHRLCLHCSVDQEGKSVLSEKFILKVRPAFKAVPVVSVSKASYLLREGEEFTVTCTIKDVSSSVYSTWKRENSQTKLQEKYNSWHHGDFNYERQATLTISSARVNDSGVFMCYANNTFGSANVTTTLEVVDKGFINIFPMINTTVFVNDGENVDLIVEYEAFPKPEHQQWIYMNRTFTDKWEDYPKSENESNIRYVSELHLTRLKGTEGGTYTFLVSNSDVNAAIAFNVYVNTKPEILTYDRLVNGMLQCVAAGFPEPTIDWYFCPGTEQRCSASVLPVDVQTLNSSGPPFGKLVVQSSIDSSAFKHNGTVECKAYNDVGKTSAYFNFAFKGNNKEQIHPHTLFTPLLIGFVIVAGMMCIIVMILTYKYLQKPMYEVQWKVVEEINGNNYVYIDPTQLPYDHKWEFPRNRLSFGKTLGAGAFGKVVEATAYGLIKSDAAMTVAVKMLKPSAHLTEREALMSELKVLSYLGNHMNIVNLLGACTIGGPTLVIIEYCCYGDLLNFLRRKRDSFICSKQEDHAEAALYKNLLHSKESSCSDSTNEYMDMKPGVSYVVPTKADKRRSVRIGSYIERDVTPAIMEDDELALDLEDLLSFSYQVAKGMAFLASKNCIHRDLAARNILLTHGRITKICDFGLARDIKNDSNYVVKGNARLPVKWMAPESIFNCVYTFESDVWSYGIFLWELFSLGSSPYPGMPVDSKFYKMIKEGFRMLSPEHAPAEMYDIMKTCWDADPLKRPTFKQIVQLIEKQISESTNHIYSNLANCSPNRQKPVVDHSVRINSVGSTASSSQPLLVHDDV
Method in brief: (§1)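 GIST-T1 or GIST-5R cells in DMEM with 10% FBS were treated with serially diluted compound for 1 h. Cells were then lysed and analysed by western blotting.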

[8] = system: Mast/stem cell growth factor receptor Kit (Homo sapiens), P10721 [T670I]; experiment: Inhibition of partial length human cKIT T670I mutant expressed in bacterial expression system assessed as activity remaining at 1 uM by kinome scan assay
Chain of Mast/stem cell growth factor receptor Kit (Homo sapiens), P10721 [T670I] (P10721 whole entry T670I, the tested form may be a part): as the sequence (P10721 whole entry) above, with T670I counted along it

[9] = system: Mast/stem cell growth factor receptor Kit (Homo sapiens), P10721 [V654A]; experiment: Inhibition of TEL-fused cKIT V654A mutant (unknown origin) expressed in mouse BA/F3 cells assessed as cell growth inhibition after 72 hrs by cell titer-glo assay; assay type: cell-based
Chain of Mast/stem cell growth factor receptor Kit (Homo sapiens), P10721 [V654A] (P10721 whole entry V654A, the tested form may be a part): as the sequence (P10721 whole entry) above, with V654A counted along it
Method in brief: (§2)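 Cells seeded at 3000 per well and exposed to serial compound dilutions for 72 h. Viability read by CellTiter-Glo luminescence and normalised to DMSO controls; mean of three independent measurements. BaF3 lines kept IL-3-free in RPMI 1640/10% FBS after retroviral transduction and puromycin selection. GIST lines grown in DMEM/10% FBS.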

[10] = biological target: T2, Mast/stem cell growth factor receptor Kit; experiment: Inhibition of His-tagged cKIT T670I mutant (544 to 935 residues) (unknown origin) expressed in Sf9 cells using Poly(4:1 Glu, Tyr) peptide as substrate after 1 hr by ADP-glo kinase assay
[11] = system: Mast/stem cell growth factor receptor Kit (Homo sapiens), P10721 [T670I]; experiment: Inhibition of TEL-fused cKIT T670I mutant (unknown origin) expressed in mouse BA/F3 cells assessed as cell growth inhibition after 72 hrs by cell titer-glo assay; assay type: cell-based; method in brief: as §2
[12] = biological target: Epithelial discoidin domain-containing receptor 1 (Homo sapiens) (UniProt Q08345); experiment: Inhibition of partial length human DDR1 expressed in bacterial expression system assessed as activity remaining at 1 uM by kinome scan assay
Chain of Epithelial discoidin domain-containing receptor 1 (Homo sapiens) (Q08345 whole entry, the tested form may be a part): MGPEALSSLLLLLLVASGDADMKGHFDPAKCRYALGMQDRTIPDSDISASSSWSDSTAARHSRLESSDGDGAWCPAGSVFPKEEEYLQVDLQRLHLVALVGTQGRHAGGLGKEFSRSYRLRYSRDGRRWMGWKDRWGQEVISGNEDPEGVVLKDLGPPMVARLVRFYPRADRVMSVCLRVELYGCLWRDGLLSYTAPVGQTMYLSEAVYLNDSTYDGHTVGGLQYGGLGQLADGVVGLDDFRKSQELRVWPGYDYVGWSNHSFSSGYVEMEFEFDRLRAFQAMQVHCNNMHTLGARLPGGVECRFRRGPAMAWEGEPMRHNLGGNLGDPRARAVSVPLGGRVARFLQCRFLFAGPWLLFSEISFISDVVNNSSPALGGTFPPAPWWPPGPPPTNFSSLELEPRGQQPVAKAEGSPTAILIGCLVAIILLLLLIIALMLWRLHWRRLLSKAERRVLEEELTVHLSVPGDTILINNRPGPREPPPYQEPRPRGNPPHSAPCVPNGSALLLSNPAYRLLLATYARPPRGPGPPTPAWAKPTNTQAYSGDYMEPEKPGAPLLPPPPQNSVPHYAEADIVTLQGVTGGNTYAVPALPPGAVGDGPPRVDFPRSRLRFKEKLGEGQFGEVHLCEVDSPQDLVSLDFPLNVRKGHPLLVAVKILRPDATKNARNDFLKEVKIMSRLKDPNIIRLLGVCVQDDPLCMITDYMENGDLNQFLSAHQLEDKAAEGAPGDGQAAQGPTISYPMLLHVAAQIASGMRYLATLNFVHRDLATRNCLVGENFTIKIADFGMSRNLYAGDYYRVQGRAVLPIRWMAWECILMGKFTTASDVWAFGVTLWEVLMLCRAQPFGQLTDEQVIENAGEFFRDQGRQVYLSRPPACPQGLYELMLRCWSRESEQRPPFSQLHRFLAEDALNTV

[13] = system: Mast/stem cell growth factor receptor Kit (Homo sapiens), P10721 [T670I]; experiment: Ratio of Imatinib IC50 to compound IC50 for cKIT T670I mutant in human in GIST-5R cells; assay type: cell-based
[14] = biological target: Platelet-derived growth factor receptor beta (Homo sapiens) (UniProt P09619); experiment: Inhibition of TEL-fused partial length human PDGFRbeta expressed in mouse BA/F3 cells after 72 hrs by cell titer-glo assay; assay type: cell-based; method in brief: as §2
[15] = system: BaF3; experiment: Antitumor activity against TEL-fused cKIT T670I mutant expressing mouse BA/F3 cells allografted in nu/nu mouse assessed as tumor growth inhibition at 25 mg/kg, ip administered daily for 10 days; assay type: functional; conditions: 240 h, read-out: TGI
Method in brief: (§3)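 Female nu/nu mice, 5 weeks old at purchase, given 1 million BaF3-TEL-cKIT-T670I cells in PBS/Matrigel 1:1 subcutaneously on the right flank. At tumour volume 200–400 mm3, randomised into groups of 7 and dosed IP daily for 10 days (25, 50, 100 mg/kg/d or vehicle: 0.5% methylcellulose/0.4% Tween80 in water). Tumour volume (W2×L/2) and body weight recorded daily.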

[16] = biological target: Vascular endothelial growth factor receptor 3 (Homo sapiens) (UniProt P35916); experiment: Inhibition of TEL-fused partial length human FLT4 expressed in mouse BA/F3 cells after 72 hrs by cell titer-glo assay; assay type: cell-based; method in brief: as §2
[17] = biological target: T1, Mast/stem cell growth factor receptor Kit; experiment: Inhibition of wild type cKIT autophosphorylation at Y703 in human GIST-T1 cells at 100 nM after 1 hr by Western blot analysis; assay type: cell-based; method in brief: as §1
[18] = biological target: Proto-oncogene tyrosine-protein kinase receptor Ret (Homo sapiens) (UniProt P07949); experiment: Inhibition of partial length human RET expressed in bacterial expression system assessed as activity remaining at 1 uM by kinome scan assay
[19] = biological target: T1, Mast/stem cell growth factor receptor Kit; experiment: Inhibition of wild type cKIT in human GIST-T1 cells assessed as downregulation of S6 phosphorylation at S235/236 after 1 hr by Western blot analysis; assay type: cell-based
Method in brief: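 GIST-T1 cells in DMEM with 10% FBS were exposed to serially diluted compound for 1 h, then lysed. Lysates were analysed by western blot with phospho-specific antibodies against AKT (Ser473), ERK1/2 (Thr202/Tyr204) and S6 ribosomal protein (Ser235/236), each alongside its total protein.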

[20] = biological target: T1, Mast/stem cell growth factor receptor Kit; experiment: Inhibition of partial length human cKIT expressed in bacterial expression system assessed as activity remaining at 1 uM by kinome scan assay
[21] = system: BaF3; experiment: Antitumor activity against TEL-fused cKIT T670I mutant expressing mouse BA/F3 cells allografted in nu/nu mouse assessed as tumor growth inhibition at 100 mg/kg/day, ip administered daily for 10 days; assay type: functional; conditions: 240 h, read-out: TGI; method in brief: as §3

Which Activity [1] does the source give for `CCC(=O)NCC1CCN(c2ccc(NC(=O)Nc3cccc(Oc4ccnc5cc(OC)c(OC)cc45)c3)cc2C(F)(F)F)CC1` here?
Its Activity is 0%.

What about the Ratio IC50 [2] of the same compound?
Its Ratio IC50 is 7.

What about the solubility [3] of the same compound?
Its solubility is 78 µM (≈ 50.8 µg/mL).

What about the Activity [4] of the same compound?
The Activity was “Active”.

And the Activity [5]?
Its Activity is 0%.

What about the AUC [6] of the same compound?
The AUC was 385 ng·h/mL.

What about the EC50 [7] of the same compound?
Its EC50 is under 100 nM.

And the Activity [8]?
Its Activity is under 1%.

And the GI50 [9]?
The GI50 was 320 nM.

And the IC50 [10]?
Its IC50 is 99 nM.

And the GI50 [11]?
Its GI50 is 63 nM.

And the Activity [12]?
Its Activity is under 1%.

And the Ratio IC50 [13]?
The Ratio IC50 was 300.

And the GI50 [14]?
The GI50 was 5 nM.

What about the inhibition in vivo at 25 mg/kg [15] of the same compound?
Its inhibition in vivo at 25 mg/kg is 18.3%.

What about the GI50 [16] of the same compound?
Its GI50 is 240 nM.

What about the inhibition [17] of the same compound?
The inhibition was “Active”.

And the Activity [18]?
The Activity was 0%.

What about the EC50 [19] of the same compound?
The EC50 was under 100 nM.

What about the Activity [20] of the same compound?
The Activity was under 1%.

And the inhibition in vivo at 100 mg/kg/day [21]?
The inhibition in vivo at 100 mg/kg/day was 47.7%.
